Experimental data reported in ChEMBL document CHEMBL1153534, “Design and synthesis of androgen receptor antagonists with bulky side chains for overcoming antiandrogen resistance” (J Med Chem, 2009).
Activity calls are given as the source filed them. The rule behind the calls is not given here.

What was measured:
PC-3 [1] = assay: Activity in human PC3 cells expressing androgen receptor H874Y mutant assessed as ARE-dependent transactivation at 1 uM after 24 hrs by luciferase reporter gene assay in absence of DHT; type: cell-based
Method in brief: (§1)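 PC-3 cells, which lack endogenous AR, transiently transfected with plasmids expressing human AR (WT, T877A, W741C or H874Y) plus an ARE-driven MMTV-luc reporter. Cells were treated with or without 0.1 nM DHT. Firefly luciferase was standardized to a Renilla control and normalized to the 0.1 nM DHT signal. Mean ± sd.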

PC-3 [2] = assay: Antiandrogenic activity in human PC3 cells expressing androgen receptor T877A mutant assessed as inhibition of DHT-induced ARE-dependent transactivation at 1 uM after 24 hrs by luciferase reporter gene assay; type: cell-based; method in brief: as §1
PC-3 [3] = assay: Antiandrogenic activity in human PC3 cells expressing androgen receptor H874Y mutant assessed as inhibition of DHT-induced ARE-dependent transactivation at 1 uM after 24 hrs by luciferase reporter gene assay; type: cell-based; method in brief: as §1
LNCaP = assay: Suppression of DHT-stimulated growth of human LNCAP cells after 72 hrs with increasing concentration of DHT; type: functional, cell-based
PC-3 [4] = assay: Suppression of DHT-stimulated growth of human PC3 cells after 72 hrs with increasing concentration of DHT; type: functional, cell-based
[5] = biological target: T1, Androgen receptor (Rattus norvegicus) (UniProt P15207); assay: Binding affinity to rat androgen receptor ligand binding domain by competitive fluorescence polarization assay
T1 sequence (whole entry): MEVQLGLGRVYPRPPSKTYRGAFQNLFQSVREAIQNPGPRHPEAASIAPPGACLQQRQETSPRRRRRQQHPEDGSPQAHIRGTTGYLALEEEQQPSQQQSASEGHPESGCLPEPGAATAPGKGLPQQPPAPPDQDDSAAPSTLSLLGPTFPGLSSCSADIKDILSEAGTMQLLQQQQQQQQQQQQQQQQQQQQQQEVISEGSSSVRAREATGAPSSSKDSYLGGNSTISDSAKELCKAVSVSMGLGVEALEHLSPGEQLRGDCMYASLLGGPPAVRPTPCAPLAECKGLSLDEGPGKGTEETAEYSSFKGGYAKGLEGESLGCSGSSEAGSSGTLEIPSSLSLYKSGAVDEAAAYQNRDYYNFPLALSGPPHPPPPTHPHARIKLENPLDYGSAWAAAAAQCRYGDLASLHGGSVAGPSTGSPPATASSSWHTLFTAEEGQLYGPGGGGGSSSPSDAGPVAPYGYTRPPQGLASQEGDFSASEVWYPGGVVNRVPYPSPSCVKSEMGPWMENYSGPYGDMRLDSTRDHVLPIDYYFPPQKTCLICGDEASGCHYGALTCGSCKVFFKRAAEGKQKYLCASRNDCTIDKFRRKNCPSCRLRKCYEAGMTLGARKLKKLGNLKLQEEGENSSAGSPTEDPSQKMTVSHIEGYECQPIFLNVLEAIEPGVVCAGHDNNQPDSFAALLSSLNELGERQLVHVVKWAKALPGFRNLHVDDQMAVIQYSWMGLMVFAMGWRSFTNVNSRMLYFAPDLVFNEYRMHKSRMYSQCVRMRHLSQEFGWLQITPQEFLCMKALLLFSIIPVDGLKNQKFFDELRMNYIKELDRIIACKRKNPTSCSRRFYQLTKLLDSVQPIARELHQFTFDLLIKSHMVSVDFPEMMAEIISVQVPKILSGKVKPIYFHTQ
Method in brief: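 Competitive fluorescence polarization with the PolarScreen AR competitor kit, measuring displacement of a fluorescent tracer from the AR-LBD. Polarization was normalized to DMSO vehicle, which sets the maximum. Tracer without receptor sets the minimum, and DHT served as positive control. Average ± sd of experiments in triplicate.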

[6] = biological target: T2, Progesterone receptor (Homo sapiens) (UniProt P06401); assay: Antagonist activity at human PR B-form expressed in human PC3 cells assessed as inhibition of R5020-induced transactivation at 1 uM after 24 hrs by luciferase reporter gene assay; type: functional, cell-based; conditions: PC-3
T2 sequence (whole entry): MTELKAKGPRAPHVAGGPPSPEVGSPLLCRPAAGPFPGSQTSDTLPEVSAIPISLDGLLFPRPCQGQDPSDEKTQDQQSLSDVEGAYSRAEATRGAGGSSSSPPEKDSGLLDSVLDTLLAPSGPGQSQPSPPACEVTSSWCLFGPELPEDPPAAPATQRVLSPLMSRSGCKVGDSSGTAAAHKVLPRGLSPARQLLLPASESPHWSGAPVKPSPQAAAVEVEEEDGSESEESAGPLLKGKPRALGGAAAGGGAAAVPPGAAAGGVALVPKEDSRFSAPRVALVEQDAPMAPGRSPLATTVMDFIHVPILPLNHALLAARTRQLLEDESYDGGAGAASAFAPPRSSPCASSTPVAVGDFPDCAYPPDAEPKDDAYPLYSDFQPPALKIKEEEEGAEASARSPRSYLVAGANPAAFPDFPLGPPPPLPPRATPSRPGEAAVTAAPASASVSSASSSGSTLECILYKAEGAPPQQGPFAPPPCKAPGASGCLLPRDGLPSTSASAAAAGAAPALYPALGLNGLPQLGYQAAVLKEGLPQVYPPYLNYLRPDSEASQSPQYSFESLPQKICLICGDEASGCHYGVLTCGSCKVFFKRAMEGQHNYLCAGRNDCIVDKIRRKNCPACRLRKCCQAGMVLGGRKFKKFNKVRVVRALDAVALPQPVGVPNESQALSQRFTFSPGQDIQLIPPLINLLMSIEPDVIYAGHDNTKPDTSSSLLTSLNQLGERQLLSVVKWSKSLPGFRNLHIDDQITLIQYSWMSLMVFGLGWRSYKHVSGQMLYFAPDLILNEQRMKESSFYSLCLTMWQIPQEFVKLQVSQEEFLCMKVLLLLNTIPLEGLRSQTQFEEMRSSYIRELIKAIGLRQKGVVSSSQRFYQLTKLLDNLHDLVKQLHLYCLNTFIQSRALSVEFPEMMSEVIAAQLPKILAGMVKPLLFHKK
Method in brief: (§2)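 PC-3 cells carrying a luciferase reporter for transactivation by the human PR B form. Antagonist mode used 10 nM R5020 as the agonist. Agonist mode ran in the absence of R5020. Luciferase read-out.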

[7] = biological target: T2, Progesterone receptor (Homo sapiens); assay: Agonist activity at human PR B-form expressed in human PC3 cells assessed as receptor transactivation at 1 uM after 24 hrs by luciferase reporter gene assay; type: functional, cell-based; conditions: PC-3; method in brief: as §2

## COc1cc(/C=C(\C(=O)/C=C/C2=C(C)CCCC2(C)C)C(=O)/C=C/c2ccc(O)c(OC)c2)ccc1O
PC-3 [1]
  Activity: inactive
PC-3 [2]
  Activity: Active
PC-3 [3]
  Activity: Active
LNCaP
  Activity: inactive
PC-3 [4]
  Activity: Active
[5]
  Activity: Dose-dependent effect
[6]
  Activity: inactive
[7]
  Activity: inactive
